Reference: ChEMBL document CHEMBL2311513, “Fragment growing and linking lead to novel nanomolar lactate dehydrogenase inhibitors” (J Med Chem, 2013)
Active and inactive are the calls of the source. No cut-off for these calls is given here.

Biological target: T1, L-lactate dehydrogenase A chain (Homo sapiens, UniProt P00338)
Test: Inhibition of LDH-A (unknown origin) by enzyme assay

Point of comparison: `COc1cc(OCCCNC(=O)COc2cc(F)cc(-c3ccc(C(=O)O)cn3)c2)c(Cl)cc1NC(=O)CSc1ccc(C(=O)O)cn1`, IC50 2.4 µM. Against it:
- COc1ccc(Cl)cc1NC(=O)CSc1ccc(C(=O)O)cn1 — 320-fold higher, 770 µM
- Nc1cc(F)cc(-c2ccc(C(=O)O)cn2)c1 — 540-fold higher, 1300 µM
- COc1cc(OCCCOCCCOc2cc(F)cc(-c3ccc(C(=O)O)cn3)c2)c(Cl)cc1NC(=O)CSc1ccc(C(=O)O)cn1 — 25-fold higher, 59 µM
- O=C(O)c1ccc(-c2ccccc2)nc1 — higher, > 2000 µM
- COc1cc(OC[C@H](O)[C@H](O)[C@@H](O)[C@@H](O)COc2cc(F)cc(-c3ccc(C(=O)O)cn3)c2)c(Cl)cc1NC(=O)CSc1ccc(C(=O)O)cn1 — 6.3-fold higher, 15.2 µM
- COc1cc(OC[C@@H](O)[C@@H](O)[C@H](O)[C@H](O)CNc2cc(F)cc(-c3ccc(C(=O)O)cn3)c2)c(Cl)cc1NC(=O)CSc1ccccn1 — the same, 2.4 µM
- COc1cc(OC[C@@H](O)[C@@H](O)[C@H](O)[C@H](O)CNc2cc(F)cc(-c3ccccn3)c2)c(Cl)cc1NC(=O)CSc1ccc(C(=O)O)cn1 — 5.4-fold higher, 13 µM
- COc1cc(OC[C@@H](O)[C@@H](O)[C@H](O)[C@H](O)COc2cc(F)cc(-c3ccc(C(=O)O)cn3)c2)c(Cl)cc1NC(=O)CSc1ccc(C(=O)O)cn1 — 5.5-fold lower, 0.44 µM
- COc1cc(OC[C@@H](O)[C@@H](O)[C@H](O)[C@H](O)CNc2cc(F)cc(-c3ccc(C(=O)O)cn3)c2)c(Cl)cc1NC(=O)CSc1ccc(C(=O)O)cn1 — 20-fold lower, 0.12 µM
- O=C(O)COc1cc(F)cc(-c2ccc(C(=O)O)cn2)c1 — 920-fold higher, 2200 µM
- COc1cc(OCC(O)CO)c(Cl)cc1NC(=O)CSc1ccc(C(=O)O)cn1 (stereo unspecified) — 140-fold higher, 342 µM
- COC(=O)c1ccc(SCC(=O)Nc2cc(Cl)c(OC[C@@H](O)[C@@H](O)[C@H](O)[C@H](O)CNc3cc(F)cc(-c4ccc(C(=O)OC)cn4)c3)cc2OC)nc1 — higher, > 10000 µM

Biological target: T1, L-lactate dehydrogenase A chain
Test: Inhibition of LDH-A in human Ramos cells assessed as cellular lactate level at 200 uM after 1 hr
Type: cell-based
Procedure, shortened: (§1)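 Supernatant sampled after 1 and 4 h. Extracellular lactate measured by a two-step lactate assay, both times within the linear range. Lactate expressed relative to vehicle, from a representative experiment.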

Point of comparison: `COc1cc(OC[C@@H](O)[C@@H](O)[C@H](O)[C@H](O)CNc2cc(F)cc(-c3ccc(C(=O)O)cn3)c2)c(Cl)cc1NC(=O)CSc1ccccn1`, lactate level (% of vehicle) 21%. Against it:
- COc1cc(OC[C@@H](O)[C@@H](O)[C@H](O)[C@H](O)CNc2cc(F)cc(-c3ccccn3)c2)c(Cl)cc1NC(=O)CSc1ccc(C(=O)O)cn1 — lower, 17%
- COc1cc(OC[C@@H](O)[C@@H](O)[C@H](O)[C@H](O)CNc2cc(F)cc(-c3ccc(C(=O)O)cn3)c2)c(Cl)cc1NC(=O)CSc1ccc(C(=O)O)cn1 — higher, 56%

With `COC(=O)c1ccc(SCC(=O)Nc2cc(Cl)c(OC[C@@H](O)[C@@H](O)[C@H](O)[C@H](O)CNc3cc(F)cc(-c4ccc(C(=O)OC)cn4)c3)cc2OC)nc1` the inhibition was “inactive”.

Biological target: T1, L-lactate dehydrogenase A chain
Test: Inhibition of LDH-A (unknown origin) up to 1 mM in presence of 0.1% Triton

With `O=C(CCCCN1C(=O)/C(=C/c2ccc(O)c(O)c2)SC1=S)NCc1ccc(Cl)c(Cl)c1` the inhibition was “inactive”.
`O=C(O)CN1C(=O)/C(=C/c2ccc(O)c(O)c2)SC1=S` was tested, and the inhibition was “inactive”.

Biological target: T1, L-lactate dehydrogenase A chain
Test: Inhibition of LDH-A (unknown origin) in presence of 0.1% Triton

With `COc1cc(OC[C@@H](O)[C@@H](O)[C@H](O)[C@H](O)COc2cc(F)cc(-c3ccc(C(=O)O)cn3)c2)c(Cl)cc1NC(=O)CSc1ccc(C(=O)O)cn1` the IC50 was 0.325 µM.

Biological target: T1, L-lactate dehydrogenase A chain
Test: Binding affinity to human LDH-A by surface plasmon resonance analysis
Procedure, shortened: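 Human LDH-A amine-coupled to a CM5 chip (~13000 RU), carbonic anhydrase II as reference surface. Running buffer 10 mM HEPES, 150 mM NaCl, 3% DMSO. Compounds injected as 2-fold dilution series, top 1 mM, at 20 °C. Equilibrium and kinetic responses fitted to a 1:1 binding model to give Kd.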

Point of comparison: `O=C(O)COc1cc(F)cc(-c2ccc(C(=O)O)cn2)c1`, Kd 1300 µM. Against it:
- COc1ccc(Cl)cc1NC(=O)CSc1ccc(C(=O)O)cn1 — 9.5-fold lower, 137 µM
- COc1cc(OCCCOCCCOc2cc(F)cc(-c3ccc(C(=O)O)cn3)c2)c(Cl)cc1NC(=O)CSc1ccc(C(=O)O)cn1 — 1500-fold lower, 0.85 µM
- O=C(O)c1ccc(-c2ccccc2)nc1 — 1.8-fold higher, 2300 µM
- COc1cc(OC[C@H](O)[C@H](O)[C@@H](O)[C@@H](O)COc2cc(F)cc(-c3ccc(C(=O)O)cn3)c2)c(Cl)cc1NC(=O)CSc1ccc(C(=O)O)cn1 — 110-fold lower, 12 µM
- COc1cc(OC[C@@H](O)[C@@H](O)[C@H](O)[C@H](O)CNc2cc(F)cc(-c3ccc(C(=O)O)cn3)c2)c(Cl)cc1NC(=O)CSc1ccccn1 — 5900-fold lower, 0.222 µM
- COc1cc(OC[C@@H](O)[C@@H](O)[C@H](O)[C@H](O)CNc2cc(F)cc(-c3ccccn3)c2)c(Cl)cc1NC(=O)CSc1ccc(C(=O)O)cn1 — 440-fold lower, 2.95 µM
- COc1cc(OC[C@@H](O)[C@@H](O)[C@H](O)[C@H](O)COc2cc(F)cc(-c3ccc(C(=O)O)cn3)c2)c(Cl)cc1NC(=O)CSc1ccc(C(=O)O)cn1 — 19000-fold lower, 0.068 µM
- COc1cc(OC[C@@H](O)[C@@H](O)[C@H](O)[C@H](O)CNc2cc(F)cc(-c3ccc(C(=O)O)cn3)c2)c(Cl)cc1NC(=O)CSc1ccc(C(=O)O)cn1 — 68000-fold lower, 0.019 µM
- COc1cc(OCC(O)CO)c(Cl)cc1NC(=O)CSc1ccc(C(=O)O)cn1 (stereo unspecified) — 3.6-fold lower, 360 µM
- COc1cc(OCCCNC(=O)COc2cc(F)cc(-c3ccc(C(=O)O)cn3)c2)c(Cl)cc1NC(=O)CSc1ccc(C(=O)O)cn1 — 7400-fold lower, 0.175 µM

Biological target: T1, L-lactate dehydrogenase A chain
Test: Inhibition of LDH-A (unknown origin) in absence of 0.1% Triton

For `COc1cc(OC[C@@H](O)[C@@H](O)[C@H](O)[C@H](O)COc2cc(F)cc(-c3ccc(C(=O)O)cn3)c2)c(Cl)cc1NC(=O)CSc1ccc(C(=O)O)cn1`, the IC50 was 0.22 µM.

Biological target: T1, L-lactate dehydrogenase A chain
Test: Inhibition of LDH-A in human Ramos cells assessed as cellular lactate level at 200 uM after 4 hrs
Type: cell-based
Procedure, shortened: as §1

Point of comparison: `COc1cc(OC[C@@H](O)[C@@H](O)[C@H](O)[C@H](O)CNc2cc(F)cc(-c3ccc(C(=O)O)cn3)c2)c(Cl)cc1NC(=O)CSc1ccc(C(=O)O)cn1`, lactate level (% of vehicle) 68%. Against it:
- COc1cc(OC[C@@H](O)[C@@H](O)[C@H](O)[C@H](O)CNc2cc(F)cc(-c3ccc(C(=O)O)cn3)c2)c(Cl)cc1NC(=O)CSc1ccccn1 — lower, 61%
- COc1cc(OC[C@@H](O)[C@@H](O)[C@H](O)[C@H](O)CNc2cc(F)cc(-c3ccccn3)c2)c(Cl)cc1NC(=O)CSc1ccc(C(=O)O)cn1 — lower, 35%

With `COC(=O)c1ccc(SCC(=O)Nc2cc(Cl)c(OC[C@@H](O)[C@@H](O)[C@H](O)[C@H](O)CNc3cc(F)cc(-c4ccc(C(=O)OC)cn4)c3)cc2OC)nc1` the inhibition was “inactive”.
